Assay results published in ChEMBL document CHEMBL3232916, “1-(4-Methoxyphenyl)-5-(3,4,5-trimethoxyphenyl)-1H-1,2,4-triazole-3-carboxamides: synthesis, molecular modeling, evaluation of their anti-inflammatory activity and ulcerogenicity” (Eur J Med Chem, 2014).

What was measured:
Rattus norvegicus [1] = assay: Antiinflammatory activity in albino rat assessed as inhibition of carrageenan-induced paw edema at 0.28 mmol/kg, po administered 30 mins before carrageenan challenge measured after 1 hr relative to control; type: functional
Method in brief: (§1)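 Male albino rats, n = 4 per group. Dosed orally as a suspension in 0.5% w/v CMC in water; controls received CMC alone. 0.1 mL of freshly prepared 1% carrageenan in saline was injected subplantar into the right hind paw 30 min after dosing, with saline in the left paw. Right paw thickness was read by Vernier caliper before and at 1–5 h. Result is % decrease in edema vs control, mean ± S.E.M.; one-way ANOVA.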

Rattus norvegicus [2] = assay: Ulcerogenic effect in albino rat assessed as ulcer index at 0.28 mmol/kg, po; type: toxicity, organism-based; settings: in vivo
Method in brief: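 Rat gastric ulcers were graded by area: level I <1 mm², level II 1–3 mm², level III >3 mm². Ulcer index = 1×(level I count) + 2×(level II) + 3×(level III). Reported as mean ± S.E.M., n = 4.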

[3] = target: T1, Prostaglandin G/H synthase 2 (Homo sapiens, UniProt P35354); assay: Inhibition of human recombinant COX2 assessed as prostaglandin F2alpha level
T1 sequence (P35354 whole entry): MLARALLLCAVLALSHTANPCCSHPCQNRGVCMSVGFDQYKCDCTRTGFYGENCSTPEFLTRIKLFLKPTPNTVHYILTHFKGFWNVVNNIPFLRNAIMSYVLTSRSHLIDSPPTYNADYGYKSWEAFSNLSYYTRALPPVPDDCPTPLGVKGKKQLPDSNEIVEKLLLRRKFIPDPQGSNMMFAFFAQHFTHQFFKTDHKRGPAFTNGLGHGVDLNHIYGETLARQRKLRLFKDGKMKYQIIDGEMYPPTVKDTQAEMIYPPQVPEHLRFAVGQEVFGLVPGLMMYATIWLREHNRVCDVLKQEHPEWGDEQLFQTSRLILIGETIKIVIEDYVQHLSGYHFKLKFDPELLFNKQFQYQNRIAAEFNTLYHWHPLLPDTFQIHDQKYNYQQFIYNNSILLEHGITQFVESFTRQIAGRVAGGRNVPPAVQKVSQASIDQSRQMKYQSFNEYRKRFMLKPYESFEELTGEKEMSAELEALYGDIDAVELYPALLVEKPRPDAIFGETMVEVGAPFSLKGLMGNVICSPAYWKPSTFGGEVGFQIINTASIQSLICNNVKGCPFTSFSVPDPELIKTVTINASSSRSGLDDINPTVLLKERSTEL

Rattus norvegicus [4] = assay: Antiinflammatory activity in albino rat assessed as inhibition of carrageenan-induced paw edema at 0.28 mmol/kg, po administered 30 mins before carrageenan challenge measured after 3 hrs relative to celecoxib; type: functional; settings: read-out: INH
Method in brief: (§2)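 Calculated from the 3 h % edema inhibition in carrageenan paw edema (male albino rats, oral dosing in 0.5% CMC 30 min before 1% carrageenan subplantar injection). Expressed as % of the inhibition given by the reference drug in the same assay.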

Rattus norvegicus [5] = assay: Antiinflammatory activity in albino rat assessed as inhibition of carrageenan-induced paw edema at 0.28 mmol/kg, po administered 30 mins before carrageenan challenge measured after 4 hrs relative to control; type: functional; method in brief: as §1
Rattus norvegicus [6] = assay: Antiinflammatory activity in albino rat assessed as inhibition of carrageenan-induced paw edema at 0.28 mmol/kg, po administered 30 mins before carrageenan challenge measured after 2 hrs relative to control; type: functional; method in brief: as §1
Rattus norvegicus [7] = assay: Antiinflammatory activity in albino rat assessed as inhibition of carrageenan-induced paw edema at 0.28 mmol/kg, po administered 30 mins before carrageenan challenge measured after 3 hrs relative to control; type: functional; method in brief: as §1
[8] = target: T2, Prostaglandin G/H synthase 1 (Ovis aries, UniProt P05979); assay: Inhibition of ovine COX1 assessed as prostaglandin F2alpha level
T2 sequence (P05979 whole entry): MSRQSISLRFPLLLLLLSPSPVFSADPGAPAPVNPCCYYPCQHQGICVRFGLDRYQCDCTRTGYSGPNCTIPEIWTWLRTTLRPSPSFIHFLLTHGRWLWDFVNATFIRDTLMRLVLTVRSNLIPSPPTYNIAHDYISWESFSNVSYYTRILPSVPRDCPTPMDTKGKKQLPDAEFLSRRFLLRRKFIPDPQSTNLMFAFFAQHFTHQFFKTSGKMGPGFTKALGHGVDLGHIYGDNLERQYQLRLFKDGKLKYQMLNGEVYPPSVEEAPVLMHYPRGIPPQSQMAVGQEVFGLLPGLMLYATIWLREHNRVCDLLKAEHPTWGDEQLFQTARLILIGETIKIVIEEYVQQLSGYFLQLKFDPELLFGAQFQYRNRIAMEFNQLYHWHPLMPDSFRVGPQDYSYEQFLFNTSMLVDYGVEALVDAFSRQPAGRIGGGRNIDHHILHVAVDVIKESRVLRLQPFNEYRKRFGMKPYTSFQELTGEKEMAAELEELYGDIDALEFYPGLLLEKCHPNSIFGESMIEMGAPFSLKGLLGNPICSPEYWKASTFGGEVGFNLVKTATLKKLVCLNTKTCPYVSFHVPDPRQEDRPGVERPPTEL

Rattus norvegicus [9] = assay: Antiinflammatory activity in albino rat assessed as inhibition of carrageenan-induced paw edema at 0.28 mmol/kg, po administered 30 mins before carrageenan challenge measured after 5 hrs relative to control; type: functional; method in brief: as §1
Rattus norvegicus [10] = assay: Antiinflammatory activity in albino rat assessed as inhibition of carrageenan-induced paw edema at 0.28 mmol/kg, po administered 30 mins before carrageenan challenge measured after 3 hrs relative to indomethacin; type: functional; settings: read-out: INH; method in brief: as §2
[11] = Selectivity ratio IC50 for ovine COX1 to IC50 for human recombinant COX2

Row | IC50 [3] [µM] | IC50 [8] [µM] | Ratio IC50 [11] | SMILES | inhibition in vivo at 280 µmol/kg (Rattus norvegicus [1]) [%] | UI (Rattus norvegicus [2]) | paw edema inhibition relative to celecoxib at 280 µmol/kg (Rattus norvegicus [4]) [%] | inhibition in vivo at 280 µmol/kg (Rattus norvegicus [5]) [%] | inhibition in vivo at 280 µmol/kg (Rattus norvegicus [6]) [%] | inhibition in vivo at 280 µmol/kg (Rattus norvegicus [7]) [%] | inhibition in vivo at 280 µmol/kg (Rattus norvegicus [9]) [%] | paw edema inhibition relative to indomethacin at 280 µmol/kg (Rattus norvegicus [10]) [%]
1 | > 100 | > 100 | – | COc1ccc(-n2nc(C(=O)Nc3ccc(Br)cc3)nc2-c2cc(OC)c(OC)c(OC)c2)cc1 | 40 | 1.8 | 97 | 59 | 50 | 66 | 57 | 85
2 | > 100 | > 100 | – | COc1ccc(-n2nc(C(=O)Nc3ccc(OC)c(OC)c3)nc2-c2cc(OC)c(OC)c(OC)c2)cc1 | 57 | 7 | 115 | 70 | 68 | 78 | 61 | 100
3 | – | – | – | CCNC(=O)c1nc(-c2cc(OC)c(OC)c(OC)c2)n(-c2ccc(OC)cc2)n1 | 60 | 9 | 101 | 58 | 68 | 69 | 52 | 88
4 | – | – | – | COc1ccc(-n2nc(C(=O)Nc3ccccc3)nc2-c2cc(OC)c(OC)c(OC)c2)cc1 | 45 | 4 | 79 | 50 | 51 | 54 | 46 | 69
5 | – | – | – | COc1ccc(-n2nc(C(=O)Nc3cccc(C(F)(F)F)c3)nc2-c2cc(OC)c(OC)c(OC)c2)cc1 | 48 | 5 | 96 | 56 | 55 | 65 | 50 | 83
6 | – | – | – | COc1ccc(-n2nc(C(=O)Nc3ccccc3OC)nc2-c2cc(OC)c(OC)c(OC)c2)cc1 | 52 | 5 | 44 | 24 | 57 | 30 | 10 | 38
7 | – | – | – | COc1ccc(-n2nc(C(=O)Nc3ccc(C(=O)O)cc3)nc2-c2cc(OC)c(OC)c(OC)c2)cc1 | 50 | 12 | 109 | 69 | 57 | 74 | 60 | 95
8 | – | – | – | COc1ccc(-n2nc(C(=O)Nc3ccc(O)cc3)nc2-c2cc(OC)c(OC)c(OC)c2)cc1 | 36 | 1 | 74 | 37 | 35 | 50 | 27 | 64
9 | > 100 | > 100 | – | COc1ccc(-n2nc(C(=O)Nc3ccc(Cl)cc3)nc2-c2cc(OC)c(OC)c(OC)c2)cc1 | 55 | 5 | 115 | 75 | 70 | 78 | 70 | 100
10 | – | – | – | COc1ccc(NC(=O)c2nc(-c3cc(OC)c(OC)c(OC)c3)n(-c3ccc(OC)cc3)n2)cc1 | 39 | 4.5 | 99 | 63 | 45 | 67 | 51 | 86
11 | 68.2 | 45.9 | 0.67 | CNC(=O)c1nc(-c2cc(OC)c(OC)c(OC)c2)n(-c2ccc(OC)cc2)n1 | 56 | 7.5 | 109 | 65 | 74 | 74 | 50 | 95
12 | – | – | – | Cc1ccc(-c2cc(C(F)(F)F)nn2-c2ccc(S(N)(=O)=O)cc2)cc1 [CELECOXIB] | 42 | 0.5 | – | 57 | 48 | 68 | 51 | –
13 | 46.3 | 39.8 | 0.86 | COc1ccc(-n2nc(C(=O)NN)nc2-c2cc(OC)c(OC)c(OC)c2)cc1 | 36 | 2 | 84 | 54 | 47 | 57 | 56 | 73
14 | – | – | – | COc1ccc(-n2nc(C(N)=O)nc2-c2cc(OC)c(OC)c(OC)c2)cc1 | 40 | 9 | 106 | 71 | 59 | 72 | 64 | 92
15 | – | – | – | COc1ccc(-n2nc(C(=O)Nc3ccc(C)cc3)nc2-c2cc(OC)c(OC)c(OC)c2)cc1 | 38 | 5.5 | 88 | 58 | 60 | 60 | 42 | 77
